Measurements: ChEMBL document CHEMBL1129647, “Targeting delavirdine/atevirdine resistant HIV-1: identification of (alkylamino)piperidine-containing bis(heteroaryl)piperazines as broad spectrum HIV-1 reverse transcriptase inhibitors” (J Med Chem, 1996)
pIC50, pKi: −log10 of the molar value. Blank lines part the entries; values can stand above or below the compound they belong to.

Experiments:
[1] = Bioavailability at an iv dose of 15 mg/Kg and po dose of 30.2 mg/Kg; format: ADME, organism-based; conditions: rat, in vivo, read-out: Bioavailabiility
Procedure, shortened: (§1)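 Male Sprague-Dawley rats, fasted, dosed iv and po in a crossover design with a 1 week washout between treatments (N = 3). Compound was given as a solution in propylene glycol/water (80/20, v/v) acidified with a molar excess of methanesulfonic acid. Values are the iv clearance and the absolute oral bioavailability.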

[2] = Clearance at an iv dose of 15 mg/Kg and po dose of 30.2 mg/Kg; format: ADME, organism-based; conditions: rat, in vivo; procedure, shortened: as §1
[3] = test system: Human immunodeficiency virus 1; experiment: Concentration required to inhibit P24 production by 90% against L-697661 of HIV-1 IIIB (Y181C); format: functional
[4] = target: T1, Human immunodeficiency virus type 1 reverse transcriptase (Human immunodeficiency virus 1, UniProt Q72547)
[5] = Bioavailability at an iv dose of 16 mg/Kg and po dose of 35 mg/Kg; format: ADME, organism-based; conditions: rat, in vivo, read-out: Bioavailabiility; procedure, shortened: as §1
[6] = target: T2, Human immunodeficiency virus type 1 reverse transcriptase (Human immunodeficiency virus 1, UniProt Q72547, Y181C)
[7] = Clearance at an iv dose of 16 mg/Kg and po dose of 35 mg/Kg; format: ADME, organism-based; conditions: rat, in vivo; procedure, shortened: as §1
[8] = target: T3, Human immunodeficiency virus type 1 reverse transcriptase (Human immunodeficiency virus 1, UniProt Q72547, P236L); experiment: Compound was tested for inhibition of HIV-1 P236L reverse transcriptase using poly(rA)300:oligo(dT)10 as substrate
[9] = target: T2, Human immunodeficiency virus type 1 reverse transcriptase; experiment: Compound was tested for inhibition of HIV-1 Y181C reverse transcriptase using dTTP as substrate
[10] = test system: Human immunodeficiency virus 1; experiment: In vitro inhibition of recombinant HIV-1 IIIB mutant WT; format: functional, organism-based
[11] = Clearance at an iv dose of 15 mg/Kg and po dose of 30 mg/Kg; format: ADME, organism-based; conditions: in vivo; procedure, shortened: as §1
[12] = Clearance at an iv dose of 15 mg/Kg and po dose of 60 mg/Kg; format: ADME, organism-based; conditions: in vivo; procedure, shortened: as §1
[13] = Bioavailability at an iv dose of 15 mg/Kg and po dose of 60 mg/Kg; format: ADME, organism-based; conditions: in vivo, read-out: Bioavailabiility; procedure, shortened: as §1
[14] = Bioavailability at an iv dose of 15 mg/Kg and po dose of 120 mg/Kg; format: ADME, organism-based; conditions: in vivo, read-out: Bioavailabiility; procedure, shortened: as §1
[15] = Bioavailability (dose 15 mg/kg i.v. and 30 mg/kg p.o.); format: ADME, organism-based; conditions: eutheria, in vivo, po; procedure, shortened: as §1
[16] = test system: Human immunodeficiency virus 1; experiment: In vitro inhibition of recombinant HIV-1 IIIB mutant P236L; format: functional, organism-based
[17] = target: T1, Human immunodeficiency virus type 1 reverse transcriptase; experiment: Compound was tested for inhibition of HIV-1 181C cell line using poly(rA)300:oligo(dT)10 as substrate
Procedure, shortened: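 Kinetic inhibition study on homodimeric recombinant HIV-1 RTs (WT, P236L, Y181C), varying dTTP or poly(rA):(dT)10 template:primer. Base assay: 28 °C, 10 min, pH 8.3 Tris-HCl, 10 mM MgCl2, 60 mM NaCl, 2 mM DTT, 0.05% NP-40, [3H]TTP incorporation. TCA-precipitated product collected on glass fibre filters and counted. Ki values derived.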

[18] = test system: Human immunodeficiency virus 1; experiment: Concentration required to inhibit P24 production by 90% against U-90,152 of HIV-1 IIIB (L100I, M230L); format: functional
[19] = Clearance at an iv dose of 15 mg/Kg and po dose of 120 mg/Kg; format: ADME, organism-based; conditions: in vivo; procedure, shortened: as §1
[20] = test system: Human immunodeficiency virus 1; experiment: Concentration required to inhibit P24 production by 90% against U-90,152 of HIV-1 MF (P236L); format: functional
[21] = test system: Human immunodeficiency virus 1; experiment: In vitro inhibition of recombinant HIV-1 IIIB mutant Y181C; format: functional, organism-based
[22] = target: T3, Human immunodeficiency virus type 1 reverse transcriptase; experiment: Compound was tested for inhibition of HIV-1 P236L reverse transcriptase using dTTP as substrate
[23] = target: T1, Human immunodeficiency virus type 1 reverse transcriptase; experiment: Compound was tested for inhibition of HIV-1 WT reverse transcriptase using poly(rA)300:oligo(dT)10 as substrate
[24] = target: T1, Human immunodeficiency virus type 1 reverse transcriptase; experiment: Compound was tested for inhibition of HIV-1 WT reverse transcriptase using dTTP as substrate
[25] = Clearance at an iv dose of 15 mg/Kg and po dose of 240 mg/Kg; format: ADME, organism-based; conditions: in vivo; procedure, shortened: as §1
[26] = target: T3, Human immunodeficiency virus type 1 reverse transcriptase
[27] = Clearance at an iv dose of 15.7 mg/Kg and po dose of 31.4 mg/Kg; format: ADME, organism-based; conditions: rat, in vivo; procedure, shortened: as §1
[28] = Bioavailability at an iv dose of 15.7 mg/Kg and po dose of 31.4 mg/Kg; format: ADME, organism-based; conditions: rat, in vivo, read-out: Bioavailabiility; procedure, shortened: as §1
[29] = Clearance at an iv dose of 12 mg/Kg and po dose of 23 mg/Kg; format: ADME, organism-based; conditions: rat, in vivo; procedure, shortened: as §1
[30] = Bioavailability at an iv dose of 12 mg/Kg and po dose of 23 mg/Kg; format: ADME, organism-based; conditions: rat, in vivo, read-out: Bioavailabiility; procedure, shortened: as §1
[31] = Clearance at an iv dose of 14 mg/Kg and po dose of 15 mg/Kg; format: ADME, organism-based; conditions: rat, in vivo; procedure, shortened: as §1
[32] = Bioavailability at an iv dose of 14 mg/Kg and po dose of 15 mg/Kg; format: ADME, organism-based; conditions: rat, in vivo, read-out: Bioavailabiility; procedure, shortened: as §1
Rattus norvegicus = experiment: Bioavailability at an iv dose of 14 mg/Kg and po dose of 28 mg/Kg; format: ADME, organism-based; conditions: in vivo; procedure, shortened: as §1

Compound: CC(C)Nc1cccnc1N(C)C1CCN(C(=O)c2cc3cc(NS(C)(=O)=O)ccc3[nH]2)CC1
- bioavailability [1]: 4.3%
- clearance [2]: 44 mL/min/kg
- IC90 [3]: 1000 nM

Compound: CNC(=O)Nc1ccc2[nH]c(C(=O)N3CCC(N(C)c4ncccc4NC(C)C)CC3)cc2c1
- pIC50 [4]: 6.74
- bioavailability [5]: 12.3%
- pIC50 [6]: 5.80
- clearance [7]: 42 mL/min/kg

Compound: CCN(c1ncccc1NC(C)(C)C)C1CCN(C(=O)c2cc3cc(NS(C)(=O)=O)ccc3[nH]2)CC1
- pKi [8]: 5.80
- pKi [9]: 5.72
- pIC50 [10]: 6.49
- clearance [11]: 50 mL/min/kg
- clearance [12]: 50 mL/min/kg
- bioavailability [13]: 42%
- bioavailability [14]: 124%
- bioavailability [15]: 14%
- pIC50 [16]: 6.34
- pKi [17]: 5.51
- IC90 [18]: 80 nM
- IC90 [3]: 30 nM
- clearance [19]: 50 mL/min/kg
- IC90 [20]: 190 nM
- pIC50 [21]: 6.18
- pKi [22]: 5.95
- pKi [23]: 5.86
- pKi [24]: 5.99
- clearance [25]: 50 mL/min/kg

Compound: CC(C)Nc1cccnc1N(C1CC1)C1CCN(C(=O)c2cc3cc(NS(C)(=O)=O)ccc3[nH]2)CC1
- pIC50 [26]: 6.15
- clearance [27]: 22.6 mL/min/kg
- pIC50 [4]: 6.64
- pIC50 [6]: 6.03
- bioavailability [28]: 1.6%

- clearance [29]: 13 mL/min/kg
- bioavailability [30]: 75%
Compound: CCNc1cccnc1N1CCN(C(=O)c2cc3cc(OC)ccc3[nH]2)CC1.CS(=O)(=O)O [ATEVIRDINE SULPHATE]

- clearance [31]: 13.6 mL/min/kg
- bioavailability [32]: 64%
- Bioavailabiility (Rattus norvegicus): 169%
Compound: CC(C)Nc1cccnc1N1CCN(C(=O)c2cc3cc(NS(C)(=O)=O)ccc3[nH]2)CC1.CS(=O)(=O)O [DELAVIRDINE MESYLATE]
